Source: PubChem BioAssay (several laboratories)
TDP2 absorb = human TDP2 enzyme inhibitors, primary screen, biochemical, epi absorbance, recombinant enzyme | Tyrosyl-DNA phosphodiesterase 2 (Homo sapiens), O95551 | T5PNP hydrolysis, p-nitrophenol absorbance 415 nm | inhibition, % at 12.8 µM | 0.34% of 370,000 active | AID 720702, 2013;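 active = inhibition above the mean of all tested compounds plus 3 SD, set per campaign, cut at about 25% in these data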;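 note: 0% = DMSO with enzyme and 100% = buffer with substrate but no TDP2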
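System: recombinant human TDP2 / Amount: 120 nM TDP2 per well / Also added: 5 mM T5PNP chromogenic substrate / Doses: 12.8 µM single point, 1% DMSO / Incubation: 2 h at 37 °C / Detection: p-Nitrophenol epi absorbance / Evaluation: % inhibition relative to enzyme-containing and enzyme-free wells / Repeats: singlicate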
GSTO1 inh = inhibitors of recombinant GSTO1, primary screen, counter-screen for RBBP9 inhibitor project, biochemical, fluorescence polarization; Glutathione S-transferase omega-1 (Homo sapiens), P78417; AID 1974, 2009; activity-based probe fluorescence polarization; 1.1% of 300,000 active; inhibition, % at 5.96 µM;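 active = inhibition above the campaign mean inhibition plus 3 SD, cut at about 35% in these data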;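 note: 0% = GSTO1-1 with DMSO and 100% = wells lacking GSTO1-1 enzyme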
PAD4 FP inh = human PAD4 inhibitors, primary screen, biochemical, fluorescence polarization, 1536-well format; recombinant PAD4, RCA probe fluorescence polarization; AID 485272, 2010; Protein-arginine deiminase type-4 (Homo sapiens), Q9UM07; inhibition, % at 6.36 µM; 0.41% of 330,000 active;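 active = percent inhibition above a cutoff equal to the mean of all tested compounds plus 3 SD, cut at about 15% in these data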;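 note: 0% = PAD4 with RCA probe and DMSO and 100% = probe without PAD4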
Target sequence (Q9UM07 whole entry, looked up): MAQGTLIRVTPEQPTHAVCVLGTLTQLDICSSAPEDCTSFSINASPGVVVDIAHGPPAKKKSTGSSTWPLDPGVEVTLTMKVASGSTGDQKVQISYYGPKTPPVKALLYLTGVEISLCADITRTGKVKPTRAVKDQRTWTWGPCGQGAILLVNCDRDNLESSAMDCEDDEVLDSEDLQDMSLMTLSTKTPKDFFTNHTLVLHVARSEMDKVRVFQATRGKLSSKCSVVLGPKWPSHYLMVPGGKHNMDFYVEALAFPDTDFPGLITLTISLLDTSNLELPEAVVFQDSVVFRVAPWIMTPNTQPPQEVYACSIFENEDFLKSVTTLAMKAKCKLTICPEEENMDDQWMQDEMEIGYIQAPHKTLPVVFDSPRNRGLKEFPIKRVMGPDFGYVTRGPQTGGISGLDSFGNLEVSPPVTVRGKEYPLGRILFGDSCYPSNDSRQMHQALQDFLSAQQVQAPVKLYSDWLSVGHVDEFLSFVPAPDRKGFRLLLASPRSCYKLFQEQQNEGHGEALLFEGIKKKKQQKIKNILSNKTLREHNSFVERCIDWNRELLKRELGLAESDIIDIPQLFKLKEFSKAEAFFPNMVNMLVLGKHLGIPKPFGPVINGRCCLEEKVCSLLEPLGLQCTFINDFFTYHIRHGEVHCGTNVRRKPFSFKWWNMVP
Fh CTSL1 inh = Fasciola hepatica cathepsin L1 inhibitors, primary screen, counter-screen for PFM18AAP inhibitor project, biochemical, QFRET, fluorogenic peptide substrate. recombinant F. hepatica cathepsin L1, Z-Leu-Arg-MCA fluorescence. inhibition, % at 5.96 µM. 0.49% of 300,000 active. AID 1906, 2009;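 active = inhibition above the mean of all tested compounds plus 3 SD, set per screening campaign, cut at about 17% in these data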;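 note: 0% = plate median of test compound wells and 100% = 1 µM Z-Phe-Ala-diazomethylketone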
UCH37 DUB inh = inhibitors of human UCH37 deubiquitinase, primary screen, biochemical, Ub-AMC cleavage, fluorescence. inhibition, % (no concentration beside the values). 0.33% of 330,000 active. purified proteasome/UCH37. Ubiquitin carboxyl-terminal hydrolase isozyme L5 (Homo sapiens), Q9Y5K5;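 active = mean inhibition over replicate wells above about 20%, limit read from the data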;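 note: 0% = compound-free wells with enzyme and 100% = wells lacking proteasome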
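Signal – fluorescence, ex 355 nm, em 460 nm · System – Proteasome-bound UCH37 · Input – 0.15 nM proteasome as dispensed · Timing – 30 min preincubation with enzyme, 25 min cleavage at room temperature · Read-out basis – percent inhibition of cleavage signal versus uninhibited and no-proteasome wells · Medium – Tris-HCl pH 7.4 with ATP-MgCl2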
HKDC1 inhibitor = HKDC1 hexokinase inhibitors, primary screen, biochemical, fluorescence, uHTS; inhibition, % at 20 µM; recombinant HKDC1, G6PDH/diaphorase resazurin coupled fluorescence; 0.16% of 340,000 active;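 active = inhibition above about 35% when tested at 20 µM, limit read from the data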;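 note: plate controls were DMSO wells with enzyme for no effect and DMSO wells lacking enzyme for full effect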
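Material: recombinant HKDC1 hexokinase; Amount: HKDC1 at 5 µg/mL; Medium: Tris pH 8.0 buffer with MgCl2, Tween-20, BSA, BME; Schedule: 90 min reaction incubation at room temperature, dark; Technique: coupled resazurin fluorescence, excitation 525 nm, emission 613 nm.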
PAD4 FP conf = human PAD4 inhibitors, confirmation, biochemical, fluorescence polarization. 28% of 1,200 active. inhibition, % at 6.36 µM. shares compounds with PAD4 FP inh. recombinant PAD4, RCA probe fluorescence polarization;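 active = mean inhibition across replicates above the hit cutoff set by the earlier primary screen, cut at about 15% in these data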;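 note: inhibitors block active-site labeling by the probe so polarization falls; 0% = PAD4 with probe and DMSO and 100% = probe without PAD4 enzyme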
HKDC1 act conf = HKDC1 hexokinase activators, confirmation, biochemical, single concentration | AID 504708, 2011 | recombinant HKDC1, G6PDH/diaphorase resazurin fluorescence; stronger effect = lower value | inhibition, % at 20 µM | 14% of 740 active | shares compounds with HKDC1 inhibitor;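 active = inhibition at or below a set negative limit, negative inhibition meaning the enzyme was activated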
TDP2 confirm = human TDP2 enzyme inhibitors, retest, confirmation, biochemical, epi absorbance, recombinant enzyme. AID 743263, 2014. absorbance read-out. 22% of 1,100 active. shares compounds with TDP2 absorb. inhibition, % at 12.8 µM; in the data active = inhibition above about 25%;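 note: 0% = vehicle with enzyme and 100% = no enzyme buffer only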
An asterisk follows results filed as active; . = no result shown. Compounds with a hit are over-represented: about 1.6% of the library has one in this group of screens.

SMILES	TDP2 absorb	GSTO1 inh	PAD4 FP inh	Fh CTSL1 inh	UCH37 DUB inh	HKDC1 inhibitor	HKDC1 act conf	others
COc1cccc(C=NNC(=O)c2ccc(OCc3cccc(Br)c3)cc2)c1	.	.	.	.	-1.3	.	.
Cn1c(-c2ccccc2)c(C(=O)CC#N)c2ccccc21	-7.4	-5.9	-6.5	-3.0	1.6	-45.2	-42.0*
NC(=O)[C@H]1CC2(CC(c3cccc(NC(=O)[C@H]4CCC(=O)N4)c3)=NO2)CN1C(=O)c1ccccc1 (some centres undefined)	1.2	9.7	1.3	-1.0	4.6	38.8*	28.2
COc1ccc(C(=O)Nc2ccc(Cl)cc2C(=O)NCc2ccco2)cc1	3.8	-1.4	-4.6	0.4	-22.8	-3.2	.
Cc1nn(C)c(C(=O)NN=Cc2cc3c(cc2Br)OCO3)c1Br	.	.	.	.	4.8	.	.
CCCCCC(=O)Nc1cc(S(=O)(=O)O)cc2cc(S(=O)(=O)O)cc(O)c12	-1.8	.	.	.	.	32.9	18.8
Clc1ccc(N=c2ssnc2Cl)nc1	-8.5	19.1	6.0	7.6	17.3	-193.9	-79.7*
O=c1cc(-c2ccc(Cl)c(Cl)c2)[nH][nH]1	57.0*	19.1	51.2*	-0.7	-3.1	-2.5	.	PAD4 FP conf=-5.1;TDP2 confirm=4.0
O=Cc1[nH]c2ccccc2c1N(C(=O)CCl)c1ccccc1	-11.3	.	.	.	3.2	35.3*	34.0
O=S(=O)(Nc1ccc(C(F)(F)F)cc1)c1cccs1	3.5	4.0	-2.1	-2.5	-0.4	1.0	.
Cc1ccc(S(=O)(=O)Nc2c(O)ccc3ccccc23)cc1	.	23.3	-12.8	-0.1	-4.4	38.1*	35.5
CSc1ccccc1NC(=O)COC(=O)c1ccccc1O	-4.8	3.8	-2.8	-0.8	5.9	-4.7	.
COCc1cc(SC2CCCCC2)nc(C)n1	-5.9	8.4	-1.9	-0.7	0.8	45.5*	-27.9
Cc1onc(-c2ccccc2)c1C(=O)NC(=S)NNC(=O)c1ccccc1O	0.0	0.8	4.5	3.6	-4.9	-44.5	-17.5
CC(=NNC(N)=O)c1cccc(Cl)c1	.	.	.	.	0.0	.	.
COc1ccc(CNC(=O)C(c2ccncc2)N(C(=O)Cc2cccs2)c2ccccc2)cc1 (centres undefined)	-8.9	.	.	.	-0.1	-5.7	.
Oc1ccc2ccccc2c1/C=N/c1nccs1	-1.4	33.5	-7.9	3.3	.	37.2*	29.1
Cc1cc(Br)c(OCc2ccc(C(=O)NN=Cc3ccc[nH]3)cc2)c(Br)c1	.	.	.	.	-30.5	.	.
NC(=NCc1ccc2c(c1)OCO2)NC(=O)c1ccccc1	12.8	.	.	.	23.8*	29.4	16.7
CC(=NNC(=O)CNC(=O)c1cccs1)c1ccc(Cl)cc1	.	.	.	.	5.2	.	.
CCN(CC)S(=O)(=O)c1cccc(C(=O)N/N=C(\C)c2ccc(O)cc2O)c1	1.0	8.7	-2.3	0.4	.	-42.7	-19.4
O=C1C(Nc2ccccc2)=C(NS(=O)(=O)c2ccccc2)C(=O)c2ccccc21	7.6	2.5	-4.2	2.5	-0.8	1.1	.
CCc1nc2sc3c(=O)[nH]cnc3c2c2c1CSC(C)(C)C2	11.8	21.5	0.1	-0.5	2.3	37.4*	30.5
Oc1cc(NCCN2CCOCC2)cc2cccnc12	31.5*	.	31.2*	.	7.0	8.7	.	PAD4 FP conf=11.7;TDP2 confirm=12.9
Clc1ccc(C=NN2CCCCCC2)cc1Cl	-9.2	.	.	.	6.0	0.9	.
SMILES	TDP2 absorb	GSTO1 inh	PAD4 FP inh	Fh CTSL1 inh	UCH37 DUB inh	HKDC1 inhibitor	HKDC1 act conf	others
CCOC(=O)Cc1csc(NC(=O)NC2(C(F)(F)F)Oc3ccccc3O2)n1	-4.8	22.3	-2.2	0.3	3.7	0.3	.
Cc1ccc(-c2c(C(=O)NN=Cc3ccoc3)nnn2-c2nonc2N)cc1	.	.	.	.	2.3	.	.
Cc1nc(N)sc1C(=O)NN=Cc1c[nH]c2ccccc12	.	.	.	.	8.6	.	.
COc1ccc(S(=O)(=O)N2CCN(C(=O)c3cc4c(s3)CCC4)CC2)cc1	-5.7	.	1.3	.	-2.6	33.9	-23.4
Cc1ccc(-n2c3nc(=O)[nH]c(=O)c-3cc3cc([N+](=O)[O-])ccc32)cc1C	19.4	7.6	2.9	5.8	0.5	61.4*	65.3
O=[N+]([O-])c1ccc(NN=Cc2ccccc2)cc1	.	.	.	.	-2.5	.	.
Cc1cc(=O)n(C2CCS(=O)(=O)C2)[nH]1 (centres undefined)	70.4*	74.3*	80.2*	5.3	-0.1	-5.4	.	PAD4 FP conf=3.2;TDP2 confirm=26.2*
COc1cc(/C=C2\SC(c3ccc(C)cc3)=NC2=O)ccc1O	-13.2	5.1	-1.6	-0.6	3.8	33.3	32.2
COc1ccc(-c2cc(=O)[nH][nH]2)cc1	61.0*	23.6	55.9*	0.1	2.9	0.4	.	PAD4 FP conf=-4.9;TDP2 confirm=-0.5
Cc1[nH][nH]c(=O)c1C(c1ccc(-c2ccc(F)cc2)o1)c1c(C)[nH][nH]c1=O	59.9*	51.7*	48.0*	-7.2	21.7*	2.1	.	PAD4 FP conf=-19.5;TDP2 confirm=19.7
CC(=O)N1c2ccc(Cl)cc2C2C=CCC2C1c1cccc2ccccc12 (centres undefined)	.	-2.5	1.2	1.4	47.9*	42.5*	3.1
Cc1ccc(-n2c(C)cc(=O)cc2C)c(C)c1	2.9	3.5	1.0	-1.8	1.8	-11.4	.
COc1ccc(Nc2nc3ccc(C)cn3c(=O)c2C=NO)cc1	.	.	.	.	2.2	.	.
COc1ccc(-c2csc(Nc3ccc(S(N)(=O)=O)cc3)n2)cc1	3.5	3.8	-2.3	2.0	-194.9	-41.5	-24.5
CCOc1cc(/C=C2\C(=O)N(CCC#N)N=C2C)ccc1OCC(N)=O	77.5*	54.5*	56.9*	-2.1	3.8	-10.6	.	PAD4 FP conf=-5.7;TDP2 confirm=18.3
NC(=O)COc1cccc(C=NNC(=O)c2ccc(-n3cccc3)cc2)c1	.	.	.	.	3.6	.	.
Cc1nn(-c2ccccc2)c(Cl)c1C1C(C#N)=C(N)Oc2n[nH]c(C)c21 (centres undefined)	12.2	6.7	-24.8	1.4	3.0	3.4	.
COc1cc(/C=C2\C(=O)N(CCC#N)N=C2C)ccc1OCC(=O)Nc1ccccc1	83.8*	47.2*	50.8*	-1.5	-0.6	8.8	.	PAD4 FP conf=-7.8;TDP2 confirm=20.3
